Assay outcomes (PubChem BioAssay)
Most compounds without a hit are left out; they make up all but 2.2% or so of the library.
SMARCA2 activ: activators of SMARCA2 function. MG213 cells, MMTV-luciferase reporter, dexamethasone, overnight. activation, % at 9.1 µM. 1% of 370,000 active; in the data active = activation above about 7.8%
COUP-TFII inh: NR2F2 (human) inhibition, primary screen; 0.7% of 370,000 active; P24468; inhibition, % at 8.6 µM; HEK293T NGFI-A luciferase reporter, luminescence;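 active = inhibition above a per-plate cutoff, mean inhibition of test wells between control levels plus 3 SD, cut at about 38% in these data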;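 note: cells cotransfected with COUP-TFII expression vector driving the NGFI-A reporter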
NR2E3 ag-1: NR2E3 (human) agonism | Q9Y5X4 | GST-NR2E3/biotin-RetCOR TR-FRET, 1536-well | inhibition of corepressor binding, % at 4.78 µM | 0.12% of 320,000 active;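 active = percent inhibition above the cutoff of mean plus 3 SD of all tested compounds, set per screening campaign, cut at about 20% in these data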
Target sequence (Q9Y5X4 whole entry, looked up): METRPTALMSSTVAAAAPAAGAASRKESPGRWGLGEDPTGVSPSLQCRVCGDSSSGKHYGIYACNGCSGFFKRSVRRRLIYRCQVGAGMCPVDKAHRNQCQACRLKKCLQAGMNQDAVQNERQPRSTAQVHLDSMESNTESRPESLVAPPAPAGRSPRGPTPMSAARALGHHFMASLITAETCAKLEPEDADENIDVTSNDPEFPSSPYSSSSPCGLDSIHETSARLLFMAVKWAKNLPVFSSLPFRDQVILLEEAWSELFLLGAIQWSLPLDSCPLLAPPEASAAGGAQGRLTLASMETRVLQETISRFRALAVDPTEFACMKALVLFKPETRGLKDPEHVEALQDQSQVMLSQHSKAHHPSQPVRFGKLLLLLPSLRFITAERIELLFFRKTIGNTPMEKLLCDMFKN
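Material: NR2E3–RetCOR corepressor complex | Quantity: 1.35 nM GST-tagged NR2E3 final | Schedule: 5 h at 4 °C | Replication: Singlicate compound wells | Reagent: RetCOR corepressor, biotinylated, 7 nM | Controls: Biotin wells as high control, 0.6% DMSO wells as low control | Signal: TR-FRET, Eu(K)-anti-GST donor, streptavidin-D2 acceptor, ex 340, em 617/671 nm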
NR2E3 ag-2: agonists of human NR2E3 nuclear receptor; Q9Y5X4; CHO-S Gal4-NCOR/VP16-NR2E3 two-hybrid, luciferase; inhibition of corepressor binding, % at 3.98 µM; 0.35% of 360,000 active;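 active = inhibition above the mean of all tested compounds plus 3 SD, cut at about 70% in these data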;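 note: higher means lower luciferase signal from less NR2E3 corepressor binding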
GalR3 antag: antagonists of human GalR3; inhibition, % at 3 µM; 0.44% of 360,000 active; HEK293 GalR3-CNG cAMP membrane potential fluorescence; galR3 body fused to GalR1 C-terminus; AID 651719; O60755;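 active = inhibition above the screen-wide average plus 3 SD, cut at about 13% in these data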;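 note: forskolin and galanin both at EC90 stimulate the cells; cAMP rise reported by CNG channel membrane potential dye signal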
Target sequence (O60755 1-299 limits assumed): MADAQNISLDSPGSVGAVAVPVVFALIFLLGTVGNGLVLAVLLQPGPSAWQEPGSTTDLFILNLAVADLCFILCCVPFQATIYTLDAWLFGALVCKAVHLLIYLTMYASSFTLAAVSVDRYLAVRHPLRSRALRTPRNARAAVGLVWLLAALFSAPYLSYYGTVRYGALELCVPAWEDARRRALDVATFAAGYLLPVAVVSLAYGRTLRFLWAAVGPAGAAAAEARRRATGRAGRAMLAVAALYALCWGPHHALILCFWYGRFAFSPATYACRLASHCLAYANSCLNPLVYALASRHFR
SMARCA2 act conf: confirmation of SMARCA2 (BRM) function activators. activation, % at 9.1 µM. 30% of 3,500 active. shares compounds with SMARCA2 activ. MG213 cells, MMTV-luciferase with dexamethasone, luminescence, overnight; MG213 cells expressing E1A, Rb sequestered; DMSO wells 0%, reference activator 100%;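 active = activation above its plate's cutoff, the mean activation of tested wells plus 3 SD, cut at about 7.9% in these data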
VP16 Luc act: activates GAL4-VP16 luciferase, flagging SMARCA2 activator hits. shares compounds with SMARCA2 activ. HEK293 GAL4-VP16 pG5luc reporter, luciferase luminescence; scaled: DMSO wells 0%, SAHA wells 100%. activation, % at 9.1 µM. 41% of 3,500 active;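 active = activation above the solvent-only control well mean plus 3 SD, averaged across control plates, cut at about 5.2% in these data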
Each line names hits and unclear results; the compound was inactive in the other large screens (follow-up assays come after a bar, where shown).

CCC(=O)N1CCc2cc(Br)c(S(=O)(=O)N3CCCC(C(=O)NC(C)(C)C)C3)cc21 (stereo not drawn)	none (no result: NR2E3 ag-1, NR2E3 ag-2, GalR3 antag)
CC(C)(C)c1ccc(S(=O)(=O)N2CCCC(C(=O)NCc3ccco3)C2)cc1 (stereo not drawn)	none (no result: NR2E3 ag-1, NR2E3 ag-2, GalR3 antag)
Cn1c(N)c(C(=O)CSc2nnc(C3CC3)n2-c2ccccc2)c(=O)[nH]c1=O	none (no result: NR2E3 ag-1)
O=C(NC1=NCCS1)c1ccccc1OCc1ccc(F)cc1	SMARCA2 activ 10 | SMARCA2 act conf inactive | VP16 Luc act inactive
Cc1ccc(Nc2nc(N)nc(CC#N)n2)cc1	SMARCA2 activ 12 | SMARCA2 act conf inactive | VP16 Luc act 6.6
CCc1cc(=O)oc2cc(OCC(=O)NCCCN3CCOCC3)c(Cl)cc12	SMARCA2 activ 8.4 | SMARCA2 act conf inactive | VP16 Luc act inactive
O=C1/C(=C/c2cccnc2)SC(=S)N1CCc1ccccc1	SMARCA2 activ 8.7 | SMARCA2 act conf inactive | VP16 Luc act inactive
COCCn1c(SCc2nc3ccccc3s2)nc2ccccc21	SMARCA2 activ 15 | SMARCA2 act conf inactive | VP16 Luc act 8.1
CCOc1ccc(Nc2nc(N)c([N+](=O)[O-])c(N3CCN(CC)CC3)n2)cc1	SMARCA2 activ 12 | SMARCA2 act conf inactive | VP16 Luc act inactive
N=c1c2c(-c3ccccc3)c(-c3ccccc3)n(Cc3ccccc3)c2ncn1CCCn1ccnc1	SMARCA2 activ 15 | SMARCA2 act conf inactive | VP16 Luc act inactive
CCOc1ccc(Cl)cc1/C=C1/C(=O)ON=C1C	SMARCA2 activ 8.0 | SMARCA2 act conf inactive | VP16 Luc act inactive
Cc1cc(C(=O)NNC(=O)Nc2ccc(Cl)cc2)no1	none
Cc1ccc(-n2c(Cc3cccs3)nnc2SCC(=O)Nc2cccc3ccccc23)cc1	none (no result: NR2E3 ag-1, NR2E3 ag-2, GalR3 antag)
Cc1cc(N2CCOCC2)nc2ccc(NC(=O)CCC(=O)N3CCN(c4ccccc4)CC3)cc12	SMARCA2 activ 8.2 | SMARCA2 act conf inactive | VP16 Luc act 5.4
O=C(N/N=C/C(Br)=C\c1ccccc1)c1n[nH]c2c1CCC2	SMARCA2 activ 8.4 | SMARCA2 act conf 11 | VP16 Luc act 21
C[C@H](CO)N1C[C@H](C)[C@@H](CN(C)C(=O)CCC(F)(F)F)OCc2cn(nn2)CCCC1=O	SMARCA2 activ 8.4 (no result: NR2E3 ag-1, NR2E3 ag-2) | SMARCA2 act conf inactive | VP16 Luc act inactive
CCC1CCCCN1C(=O)CSc1nnc(-c2cccs2)o1 (stereo not drawn)	SMARCA2 activ 8.0 | SMARCA2 act conf 12 | VP16 Luc act 8.4
COc1ccc(NC(=O)/C=C/c2ccco2)cn1	none
Cc1ccc(-c2cc(C(=O)NN=Cc3ccc(F)cc3)[nH]n2)cc1C	none (no result: NR2E3 ag-1, NR2E3 ag-2, GalR3 antag)
CCOc1ccc(/C=C/C(=O)c2ccccc2)cc1	SMARCA2 activ 9.9 | SMARCA2 act conf inactive | VP16 Luc act 12
Cc1ccc(-c2noc(CN3CCCCC3)n2)cc1	SMARCA2 activ 8.3 | SMARCA2 act conf inactive | VP16 Luc act 9.1
Cc1nc2c(ccc3nc(NC(=O)Cc4ccccc4)sc32)s1	SMARCA2 activ 10 | SMARCA2 act conf inactive | VP16 Luc act inactive
COc1ccc(O)c(C(=O)c2cnn(-c3ccccn3)c2)c1	none
COC(=O)[C@]12C[C@H](CC(=O)N3CCCCC3)C(=O)N(CCc3ccc(OC)c(OC)c3)C1=C[C@H](C(C)(C)C)O[C@@H]2C	none (no result: NR2E3 ag-1, NR2E3 ag-2, GalR3 antag)
CCC(=O)c1cn(CC(=O)Nc2ccccc2)c2ccccc12	none
CC(=O)N/C(N)=N/c1nc2cc(C)ccc2o1	SMARCA2 activ 8.9 | SMARCA2 act conf inactive | VP16 Luc act 9.6
CCc1sc(C(=O)NCc2ccco2)cc1C	SMARCA2 activ 11 | SMARCA2 act conf inactive | VP16 Luc act inactive
COCC1CCCCN1Cc1cn[nH]c1-c1ccc2cc(OC)ccc2c1 (stereo not drawn)	SMARCA2 activ 11 | SMARCA2 act conf inactive | VP16 Luc act inactive
CCOC(=O)c1c(O)c2c([nH]c1=O)CCCC2	none
C=CCN(CC#Cc1ccc(OC)cc1)CC=C	none (no result: NR2E3 ag-1, NR2E3 ag-2, GalR3 antag)
CCOCCCn1c(SCc2nc3ccccc3s2)nc2ccccc2c1=O	none
CCCCCn1cc(CCC(=O)Nc2ccc(N(C)c3ccccn3)cc2)c2ccccc21	none (no result: NR2E3 ag-1, NR2E3 ag-2)
O=C(Nc1ccc(F)cc1)Nc1c(-c2ccc(F)cc2)nc2ncccn12	none (no result: NR2E3 ag-1, NR2E3 ag-2, GalR3 antag)
O=C(C1=C(O)C(=O)N(Cc2ccco2)C1c1cccs1)c1cccs1 (stereo not drawn)	none
Cn1c(=O)c2[nH]c(SCC(=O)NCCc3ccc(F)cc3)nc2n(C)c1=O	none (no result: NR2E3 ag-1, NR2E3 ag-2, GalR3 antag)
O=C(CCCC(=O)c1ccccc1)Nc1ccc(F)cc1	none
COc1ccc(/C=N/Nc2cc(C)nc3c(C)cccc23)cc1	SMARCA2 activ 9.1 | SMARCA2 act conf 31.7 | VP16 Luc act inactive
COCC1CCCCN1Cc1cn[nH]c1-c1ccc(OC)cc1OC (stereo not drawn)	none
O=C(Nc1ccccc1Oc1ccccc1)NC1CCCCN(Cc2cccc(Cl)c2)C1=O (stereo not drawn)	none (no result: NR2E3 ag-1, NR2E3 ag-2, GalR3 antag)
CCc1cc(C(=O)O)c(NC(=O)/C=C/c2ccc(OC)cc2)s1	SMARCA2 activ 13 | SMARCA2 act conf inactive | VP16 Luc act 6.1
CS/C(=N\N(C)C(N)=O)c1ccccc1	SMARCA2 activ 8.4 | SMARCA2 act conf inactive | VP16 Luc act inactive
COc1ccccc1OCCNC(=O)c1ccc(Br)cc1	SMARCA2 activ 8.8 | SMARCA2 act conf inactive | VP16 Luc act inactive
O=C(NCC1COc2ccccc2O1)c1ccc(NC(=O)c2c(Cl)cccc2Cl)cc1 (stereo not drawn)	none (no result: NR2E3 ag-1, NR2E3 ag-2, GalR3 antag)
CCCCN1C(=O)N(c2nnc(C(C)(C)C)s2)C(O)C1c1ccc(C)cc1 (stereo not drawn)	SMARCA2 activ 10.4 | SMARCA2 act conf inactive | VP16 Luc act inactive
C=CCOC(=O)N1CCN(C(=O)c2ccc3nc(C)n(C4CCCC4)c3c2)CC1	none (no result: NR2E3 ag-1, NR2E3 ag-2, GalR3 antag)
CC(C)(C)C1CCc2c(sc(NC(=O)CSc3ncn[nH]3)c2C#N)C1 (stereo not drawn)	none
C=CCNC(=O)N1CCC(c2nc3ccc(Cl)cc3[nH]2)CC1	SMARCA2 activ 9.7 (no result: NR2E3 ag-1, NR2E3 ag-2, GalR3 antag) | SMARCA2 act conf inactive | VP16 Luc act inactive
O=C(Nc1ccc(OC(F)(F)F)cc1)c1cnccn1	SMARCA2 activ 8.1 | SMARCA2 act conf 9.4 | VP16 Luc act 11
O=C(NC1CCCCN(Cc2cccc(C(F)(F)F)c2)C1=O)c1ccc(Cl)cc1 (stereo not drawn)	none (no result: NR2E3 ag-1, NR2E3 ag-2, GalR3 antag)
CCOC(=O)N1Cc2cc3ccccc3nc2C1	SMARCA2 activ 8.9 (no result: NR2E3 ag-1) | SMARCA2 act conf inactive | VP16 Luc act 10
O=C(O)CCCn1cc(NC(=O)c2ccc(F)cc2)cn1	none
